Test results reported in ChEMBL document CHEMBL1949557, “Discovery of INCB3284, a Potent, Selective, and Orally Bioavailable hCCR2 Antagonist” (ACS Med Chem Lett, 2011).

Legend:
[1] = molecular target: T1, C-C chemokine receptor type 2 (Homo sapiens, UniProt P41597); experiment: Displacement of [125I]MCP1 from CCR2 in human PBMC at 1 uM after 30 mins by gamma counter
Target sequence in this assay (P41597 whole entry, looked up): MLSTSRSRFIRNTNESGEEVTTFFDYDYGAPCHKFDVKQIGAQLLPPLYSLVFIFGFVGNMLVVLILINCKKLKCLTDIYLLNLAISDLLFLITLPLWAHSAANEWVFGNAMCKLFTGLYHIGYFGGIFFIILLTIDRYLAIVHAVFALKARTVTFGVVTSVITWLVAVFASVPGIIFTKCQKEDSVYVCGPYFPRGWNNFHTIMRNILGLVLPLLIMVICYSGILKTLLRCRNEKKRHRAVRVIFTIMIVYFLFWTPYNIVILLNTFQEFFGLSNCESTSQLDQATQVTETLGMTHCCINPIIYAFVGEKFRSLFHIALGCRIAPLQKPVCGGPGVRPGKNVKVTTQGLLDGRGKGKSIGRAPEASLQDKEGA

[2] = molecular target: T1, C-C chemokine receptor type 2; experiment: Displacement of [125I]MCP1 from CCR2 in human PBMC after 30 mins by gamma counter
Target sequence in this assay (P41597 whole entry): as the sequence (P41597 whole entry, looked up) above

[3] = system: Mus musculus; experiment: Dose normalized AUC in mouse at 10 mg/kg, po; type: ADME, organism-based; design: dose 10 mg/kg, route oral; settings: in vivo
How it was run: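 Mouse oral PK screen by cassette dosing at 10 mg/kg, three animals per cassette. AUC is dose-normalized.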

[4] = molecular target: C-C chemokine receptor type 2 (Mus musculus, UniProt P51683); experiment: Displacement of [125I]MCP1 from mouse CCR2 after 30 mins by gamma counter
Sequence of C-C chemokine receptor type 2 (Mus musculus, UniProt P51683) (P51683 whole entry): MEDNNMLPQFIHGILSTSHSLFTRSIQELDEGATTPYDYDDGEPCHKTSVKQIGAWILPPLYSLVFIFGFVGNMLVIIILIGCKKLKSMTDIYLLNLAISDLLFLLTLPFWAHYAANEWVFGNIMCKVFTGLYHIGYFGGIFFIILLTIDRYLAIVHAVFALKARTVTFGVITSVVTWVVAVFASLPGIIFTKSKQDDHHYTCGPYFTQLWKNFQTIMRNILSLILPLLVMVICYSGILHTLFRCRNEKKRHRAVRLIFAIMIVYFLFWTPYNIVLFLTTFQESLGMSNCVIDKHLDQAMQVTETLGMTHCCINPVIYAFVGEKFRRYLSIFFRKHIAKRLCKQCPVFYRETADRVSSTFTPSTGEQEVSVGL

SMILES	inhibition [1] [%]	IC50 [2] [nM]	AUC/dose [3] [nM·h]	IC50 [4] [nM]
O=C(CNC(=O)c1cccc(C(F)(F)F)c1)N[C@@H]1CCN([C@H]2CC[C@](O)(c3cncnc3)CC2)C1	< 50	–	–	–
O=C(CNC(=O)c1cccc(C(F)(F)F)c1)N[C@@H]1CCN([C@H]2CC[C@@](O)(c3cccnn3)CC2)C1	–	7.3	155	–
O=C(CNC(=O)c1cccc(C(F)(F)F)c1)N[C@@H]1CCN([C@H]2CC[C@@](O)(c3cncnc3)CC2)C1	–	14	–	–
O=C(CNC(=O)c1cccc(C(F)(F)F)c1)N[C@@H]1CCN([C@H]2CC[C@@](O)(c3ccnnc3)CC2)C1	–	4.9	80	–
Cc1ccc([C@]2(O)CC[C@H](N3CC[C@@H](NC(=O)CNC(=O)c4cccc(C(F)(F)F)c4)C3)CC2)cn1	–	2.4	127	–
O=C(CNC(=O)c1cccc(C(F)(F)F)c1)N[C@@H]1CCN([C@H]2CC[C@@](O)(c3ccncc3)CC2)C1	–	4.3	100	–
CCOc1ccc([C@]2(O)CC[C@H](N3CC[C@@H](NC(=O)CNC(=O)c4cccc(C(F)(F)F)c4)C3)CC2)cn1	–	3.2	287	–
O=C(CNC(=O)c1cccc(C(F)(F)F)c1)N[C@@H]1CCN([C@H]2CC[C@@](O)(c3ccccn3)CC2)C1	–	3.2	2812	–
O=C(CNC(=O)c1cccc(C(F)(F)F)c1)N[C@@H]1CCN([C@H]2CC[C@](O)(c3ccnnc3)CC2)C1	< 50	–	–	–
CCOc1ccc([C@]2(O)CC[C@@H](N3CC[C@@H](NC(=O)CNC(=O)c4cccc(C(F)(F)F)c4)C3)CC2)cn1	< 50	–	–	–
COc1ccc([C@]2(O)CC[C@@H](N3CC[C@@H](NC(=O)CNC(=O)c4cccc(C(F)(F)F)c4)C3)CC2)cn1	< 50	–	–	–
O=C(CNC(=O)c1cccc(C(F)(F)F)c1)N[C@@H]1CCN([C@H]2CC[C@](O)(c3ccccn3)CC2)C1	< 50	–	–	–
Cc1ccc([C@]2(O)CC[C@H](N3CC[C@@H](NC(=O)CNC(=O)c4cccc(C(F)(F)F)c4)C3)CC2)cc1	–	1	–	18
Cc1ccc([C@]2(O)CC[C@H](N3CC[C@H](NC(=O)CNC(=O)c4cccc(C(F)(F)F)c4)C3)CC2)cc1	–	> 1000	–	–
O=C(CNC(=O)c1cccc(C(F)(F)F)c1)N[C@@H]1CCN([C@H]2CC[C@@](O)(c3ncccn3)CC2)C1	–	10.3	1442	–
O=C(CNC(=O)c1cccc(C(F)(F)F)c1)N[C@@H]1CCN([C@H]2CC[C@](O)(c3cnccn3)CC2)C1	< 50	–	–	–
O=C(CNC(=O)c1cccc(C(F)(F)F)c1)N[C@@H]1CCN([C@H]2CC[C@@](O)(c3cnccn3)CC2)C1	–	10.9	1550	–
O=C(CNC(=O)c1cccc(C(F)(F)F)c1)N[C@@H]1CCN([C@H]2CC[C@](O)(c3ccncc3)CC2)C1 (mixture of isomers)	< 50	–	–	–
O=C(CNC(=O)c1cccc(C(F)(F)F)c1)N[C@@H]1CCN([C@H]2CC[C@](O)(c3cccnn3)CC2)C1	< 50	–	–	–
O=C(CNC(=O)c1cccc(C(F)(F)F)c1)N[C@@H]1CCN([C@H]2CC[C@](O)(c3cccnc3)CC2)C1	< 50	–	–	–
O=C(CNC(=O)c1cccc(C(F)(F)F)c1)N[C@@H]1CCN([C@H]2CC[C@@](O)(c3cccnc3)CC2)C1	–	2.6	50	–
O=C(CNC(=O)c1cccc(C(F)(F)F)c1)N[C@@H]1CCN([C@H]2CC[C@](O)(c3ncccn3)CC2)C1	< 50	–	–	–
O=C(CNC(=O)c1cccc(C(F)(F)F)c1)N[C@@H]1CCN([C@H]2CC[C@](O)(c3ccncn3)CC2)C1	< 50	–	–	–
Cc1ccc([C@]2(O)CC[C@@H](N3CC[C@@H](NC(=O)CNC(=O)c4cccc(C(F)(F)F)c4)C3)CC2)cn1	< 50	–	–	–
O=C(CNC(=O)c1cccc(C(F)(F)F)c1)N[C@@H]1CCN([C@H]2CC[C@@](O)(c3ccncn3)CC2)C1	–	7.8	930	–
